How the values were obtained:
Format in all cases: functional
CCRF-CEM = experiment: Growth inhibition of human CCRF-CEM cells after 48 hrs by SRB assay
Summary of the method: (§1)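 Suspension leukemia lines were run in the NCI-60 SRB format. Cells were plated at 5,000–40,000 cells/well and pre-incubated 24 h at 37 °C, 5% CO₂, with time-zero plates fixed at drug addition. Drug exposure in DMSO-derived dilutions lasted 48 h. Settled cells were fixed with 80% TCA (final 16%), stained with 0.4% SRB, solubilized in 10 mM trizma base, and read at 515 nm. Percent growth was taken relative to the time-zero and control readings.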

NCI-H460 = experiment: Growth inhibition of human NCI-H460 cells after 48 hrs by SRB assay; conditions: NCI-H460, 48 h
Summary of the method: (§2)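 NCI-60 panel protocol with adherent lines. Cells were seeded at 5,000–40,000 cells/well, depending on doubling time, and pre-incubated 24 h at 37 °C, 5% CO₂. Time-zero plates were TCA-fixed at drug addition. Drugs were dissolved in DMSO and exposed for 48 h. Cells were fixed with cold TCA (final 10%) for 60 min at 4 °C, stained with 0.4% SRB in 1% acetic acid for 10 min, solubilized with 10 mM trizma base, and read at A515.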

MCF7 = experiment: Growth inhibition of human MCF7 cells after 48 hrs by SRB assay; conditions: MCF7, 48 h; summary of the method: as §2
NCI-H226 = experiment: Growth inhibition of human NCI-H226 cells after 48 hrs by SRB assay; conditions: NCI-H226, 48 h; summary of the method: as §2
BT-549 = experiment: Growth inhibition of human BT549 cells after 48 hrs by SRB assay; conditions: BT-549, 48 h; summary of the method: as §2
U-251 = experiment: Growth inhibition of human U251 cells after 48 hrs by SRB assay; conditions: U-251, 48 h
Summary of the method: (§3)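 NCI 60-cell panel, five-dose format: cells plated at 5,000–40,000/well by doubling time, preincubated 24 h at 37 °C, 5% CO2; time-zero plates TCA-fixed. Compound dissolved in DMSO, five concentrations (0.01, 0.1, 1, 10, 100 µM) plus control, 48 h. Cells fixed with cold TCA, stained with 0.4% SRB in 1% acetic acid, bound dye solubilized in 10 mM trizma base, absorbance at 515 nm. GI50 taken from [(Ti–Tz)/(C–Tz)]×100 = 50.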

HL-60(TB) = experiment: Growth inhibition of human HL-60(TB) cells after 48 hrs by SRB assay; conditions: HL-60, 48 h
Summary of the method: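 NCI-60 protocol: cells seeded at 5,000–40,000/well by doubling time and preincubated 24 h at 37 °C, 5% CO2. Drug, dissolved in DMSO, was added at one dose (10^-5 M) or five 10-fold dilutions, then incubated 48 h. Suspension cells were fixed with 80% TCA (final 16%) and stained with 0.4% SRB, read at 515 nm. GI50 was derived from percentage growth versus time-zero and control.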

OVCAR-4 = experiment: Growth inhibition of human OVCAR4 cells after 48 hrs by SRB assay; conditions: OVCAR-4, 48 h; summary of the method: as §2
ACHN = experiment: Growth inhibition of human ACHN cells after 48 hrs by SRB assay; summary of the method: as §2
A498 = experiment: Growth inhibition of human A498 cells after 48 hrs by SRB assay; conditions: A498, 48 h; summary of the method: as §2
786-0 = experiment: Growth inhibition of human 786-0 cells after 48 hrs by SRB assay; conditions: 786-0, 48 h; summary of the method: as §2
SK-MEL-28 = experiment: Growth inhibition of human SK-MEL-28 cells after 48 hrs by SRB assay; conditions: SK-MEL-28, 48 h; summary of the method: as §2
SR = experiment: Growth inhibition of human SR cells after 48 hrs by SRB assay; summary of the method: as §3
NCI-H522 = experiment: Growth inhibition of human NCI-H522 cells after 48 hrs by SRB assay; conditions: NCI-H522, 48 h; summary of the method: as §2
MDA-MB-231 = experiment: Growth inhibition of human MDA-MB-231 cells after 48 hrs by SRB assay; conditions: MDA-MB-231, 48 h; summary of the method: as §2
NCI-H23 = experiment: Growth inhibition of human NCI-H23 cells after 48 hrs by SRB assay; conditions: NCI-H23, 48 h; summary of the method: as §2
SF-295 = experiment: Growth inhibition of human SF295 cells after 48 hrs by SRB assay; conditions: SF-295, 48 h; summary of the method: as §2
HCC 2998 = experiment: Growth inhibition of human HCC2998 cells after 48 hrs by SRB assay; conditions: HCC 2998, 48 h; summary of the method: as §2
KM12 = experiment: Growth inhibition of human KM12 cells after 48 hrs by SRB assay; conditions: KM12, 48 h; summary of the method: as §2
SF-268 = experiment: Growth inhibition of human SF268 cells after 48 hrs by SRB assay; conditions: SF-268, 48 h; summary of the method: as §2
NCI-H322M = experiment: Growth inhibition of human NCI-H322M cells after 48 hrs by SRB assay; summary of the method: as §2
[1] = Growth inhibition of human Hs 578T cells after 48 hrs by SRB assay; summary of the method: as §2
MOLT-4 = experiment: Growth inhibition of human MOLT4 cells after 48 hrs by SRB assay; conditions: MOLT-4, 48 h; summary of the method: as §1
OVCAR-8 = experiment: Growth inhibition of human OVCAR8 cells after 48 hrs by SRB assay; conditions: OVCAR-8, 48 h; summary of the method: as §2
NCI/ADR-RES = experiment: Growth inhibition of human NCI/ADR-RES cells after 48 hrs by SRB assay; summary of the method: as §2
[2] = read-out: LC50 (the source's name)

For COc1ccc(C2CC(c3nc4ccccc4[nH]3)=NN2c2ccccc2)cc1OC (stereo not given), the GI50 (CCRF-CEM) was 2.23 µM, the TGI (CCRF-CEM) was 6.82 µM and the CC50 (CCRF-CEM; [2]) was 88.7 µM. It also gave a GI50 (NCI-H460) of 13.6 µM, a TGI (NCI-H460) of 40 µM and a CC50 (NCI-H460; [2]) of over 100 µM. For the same molecule, the GI50 (MCF7) was 2.41 µM, the TGI (MCF7) was 15.3 µM and the CC50 (MCF7; [2]) was 54.2 µM. It also gave a GI50 (NCI-H226) of 15.3 µM, a TGI (NCI-H226) of over 100 µM and a CC50 (NCI-H226; [2]) of over 100 µM. The GI50 (BT-549) was 10.3 µM, the TGI (BT-549) was 69 µM and the CC50 (BT-549; [2]) was over 100 µM. For the same molecule, the GI50 (U-251) was 7.67 µM, the TGI (U-251) was 80.2 µM and the CC50 (U-251; [2]) was over 100 µM. For the same molecule, the GI50 (HL-60(TB)) was over 100 µM, the TGI (HL-60(TB)) was over 100 µM and the CC50 (HL-60(TB); [2]) was over 100 µM. It also gave a GI50 (OVCAR-4) of 9.31 µM, a TGI (OVCAR-4) of over 100 µM and a CC50 (OVCAR-4; [2]) of over 100 µM. It also gave a GI50 (ACHN) of 14 µM, a TGI (ACHN) of over 100 µM and a CC50 (ACHN; [2]) of over 100 µM. For the same molecule, the GI50 (A498) was 5.14 µM, the TGI (A498) was 58.1 µM and the CC50 (A498; [2]) was over 100 µM. For the same molecule, the GI50 (786-0) was 24.2 µM, the TGI (786-0) was over 100 µM and the CC50 (786-0; [2]) was over 100 µM. It also gave a GI50 (SK-MEL-28) of 13.1 µM, a TGI (SK-MEL-28) of 39 µM and a CC50 (SK-MEL-28; [2]) of over 100 µM. For the same molecule, the GI50 (SR) was over 100 µM, the TGI (SR) was over 100 µM and the CC50 (SR; [2]) was over 100 µM. The GI50 (NCI-H522) was 5.46 µM, the TGI (NCI-H522) was 34.8 µM and the CC50 (NCI-H522; [2]) was over 100 µM. The GI50 (MDA-MB-231) was 7.19 µM, the TGI (MDA-MB-231) was 91.5 µM and the CC50 (MDA-MB-231; [2]) was over 100 µM. For the same molecule, the GI50 (NCI-H23) was 16 µM, the TGI (NCI-H23) was over 100 µM and the CC50 (NCI-H23; [2]) was over 100 µM. It also gave a GI50 (SF-295) of 5.98 µM, a TGI (SF-295) of 51.4 µM and a CC50 (SF-295; [2]) of over 100 µM. For the same molecule, the GI50 (HCC 2998) was 12.4 µM, the TGI (HCC 2998) was 26.1 µM and the CC50 (HCC 2998; [2]) was 55 µM. For the same molecule, the GI50 (KM12) was 5.14 µM, the TGI (KM12) was 19.5 µM and the CC50 (KM12; [2]) was 52.2 µM. For the same molecule, the GI50 (SF-268) was 21.3 µM, the TGI (SF-268) was over 100 µM and the CC50 (SF-268; [2]) was over 100 µM. The GI50 (NCI-H322M) was 21.3 µM, the TGI (NCI-H322M) was over 100 µM and the CC50 (NCI-H322M; [2]) was over 100 µM. The GI50 [1] was 6.18 µM, the TGI [1] was 41.2 µM and the CC50 [1, 2] was over 100 µM. It also gave a GI50 (MOLT-4) of 17.9 µM, a TGI (MOLT-4) of over 100 µM and a CC50 (MOLT-4; [2]) of over 100 µM. For the same molecule, the GI50 (OVCAR-8) was 19.9 µM, the TGI (OVCAR-8) was over 100 µM and the CC50 (OVCAR-8; [2]) was over 100 µM. It also gave a GI50 (NCI/ADR-RES) of 19 µM, a TGI (NCI/ADR-RES) of 94.5 µM and a CC50 (NCI/ADR-RES; [2]) of over 100 µM.

From ChEMBL document CHEMBL1154686, “Pyrazoline bearing benzimidazoles: search for anticancer agent” (2010)
